Data published in ChEMBL document CHEMBL1255290, “Characterization of a novel human immunodeficiency virus type 1 protease inhibitor, A-790742” (Antimicrob Agents Chemother, 2008).

Experiments:
[1] = test system: Human immunodeficiency virus 1; assay: Antiviral activity against HIV1 pNL4-3 infected in human MT4 cells derived from 7 viral passages with 32 nM A-790742 harboring protease I84V mutation assessed as reduction in viral cytopathogenicity treated 1 hr post infection measured 5 days post infection by MTT assay relative to wild type HIV1 pNL4-3; format: functional
Outline: (§1)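 Selection: MT-4 cells infected with parental pNL4-3 or RF (MOI 0.003, 2 h), then passaged under rising selecting drug whenever supernatant p24 (ELISA) exceeded 10 ng/ml. Passage viruses titred by TCID50 (Spearman-Karber). Assay: 10^6 MT-4 cells infected at MOI 0.003 for 1 h, washed, and seeded at 10^4 cells/well with eight serial dilutions, triplicate, 0.5% DMSO final. Day-5 MTT read-out; EC50 fold-change versus parental wild type.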

[2] = test system: Human immunodeficiency virus 1; assay: Antiviral activity against HIV1 isolate 12 infected in human MT4 cells obtained from protease inhibitor-resistant patient harboring protease L10I, I13V, K20I, E35D, M36I, M46I, I50V, I54V, R57K, I62V, L63P, A71V, V82A, L89V, L90M, Q92K mutation derived from viral passages with Lopinavir assessed as reduction in viral cytopathogenicity treated 1 hr post infection measured 5 days post infection by …; format: functional
[3] = test system: Human immunodeficiency virus 1; assay: Antiviral activity against wild-type HIV1 RF infected in human MT4 cells assessed as reduction in viral cytopathogenicity treated 1 hr post infection measured 5 days post infection in absence of human serum by MTT assay; format: functional, organism-based; conditions: Human immunodeficiency virus 1, RF
Outline: (§2)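 For the assay, 10⁶ MT-4 cells were infected at MOI 0.003, washed after 1 h, and plated at 10⁴ cells/well with eight serial compound dilutions in triplicate (0.5% DMSO final). MTT cytopathic read-out at day 5; EC50 from dose-response fitting.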

[4] = test system: Human immunodeficiency virus 1; assay: Antiviral activity against HIV1 clone5 infected in HEK293 cells harboring A-790742-selected protease L63P, A71V, and V82G mutation assessed as reduction in viral replication by luciferase reporter gene assay relative to wild type HIV1 RF; format: functional
Outline: (§3)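 Single-cycle assay: HEK-293 cells were cotransfected with luciferase-reporter HIV-1 protease clones plus a VSV-G expression vector. After 4 h, cells were replated at 2 × 10⁴/well over serial inhibitor dilutions in triplicate. Pseudovirus collected at 48 h infected fresh HEK-293 (10⁴/well). Luciferase read 48 h later gave % inhibition versus untreated and EC50. Fold change against WT pNL4-3-Luc (clones 1-4) or RF-Luc (clone 5) is the mean of three experiments.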

[5] = test system: Human immunodeficiency virus 1; assay: Antiviral activity against wild-type HIV1 pNL4-3 infected in human MT4 cells assessed as reduction in viral cytopathogenicity treated 1 hr post infection measured 5 days post infection in presence of 50% human serum by MTT assay; format: functional, organism-based; conditions: Human immunodeficiency virus 1, pNL4-3, MT4
[6] = test system: Human immunodeficiency virus 1; assay: Antiviral activity against HIV1 pNL4-3 infected in human MT4 cells derived from 9 viral passages with 80 nM A-790742 harboring protease V82V/L and I84V mutation assessed as reduction in viral cytopathogenicity treated 1 hr post infection measured 5 days post infection by MTT assay relative to wild type HIV1 pNL4-3; format: functional; outline: as §1
[7] = test system: Human immunodeficiency virus 1; assay: Antiviral activity against HIV1 pNL4-3 infected in human MT4 cells derived from 18 viral passages with 900 nM A-790742 harboring protease L33F, K45I, A71A/V, V77V/I, V82L, I84V mutation assessed as reduction in viral cytopathogenicity treated 1 hr post infection measured 5 days post infection by MTT assay relative to wild type HIV1 pNL4-3; format: functional; outline: as §1
[8] = test system: Human immunodeficiency virus 1; assay: Antiviral activity against HIV1 isolate 4 infected in human MT4 cells obtained from protease inhibitor-resistant patient harboring protease N37T, M46I, Q58E, I64V, T74K, V77I, V82F, L90M mutation derived from viral passages with Lopinavir assessed as reduction in viral cytopathogenicity treated 1 hr post infection measured 5 days post infection by MTT assay relative to wild type HIV1 pNL4-3; format: functional
[9] = test system: Human immunodeficiency virus 1; assay: Antiviral activity against HIV1 isolate 7 infected in human MT4 cells obtained from protease inhibitor-resistant patient harboring protease L10I, M46M/L, G48V, I54V, L63P, A71V, I72M, V77I, V82A, L90M, I93L mutation derived from viral passages with Lopinavir assessed as reduction in viral cytopathogenicity treated 1 hr post infection measured 5 days post infection by MTT assay relative to wild …; format: functional
[10] = test system: Human immunodeficiency virus 1; assay: Antiviral activity against HIV1 clone3 infected in HEK293 cells harboring A-790742-selected protease L33F, K45I, V82L, and I84V mutation assessed as reduction in viral replication by luciferase reporter gene assay relative to wild type HIV1 pNL4-3; format: functional; outline: as §3
[11] = test system: Human immunodeficiency virus 1; assay: Antiviral activity against HIV1 pNL4-3 infected in human MT4 cells derived from 15 viral passages with 560 nM A-790742 harboring protease L33L/F, K45I, V82L, I84V mutation assessed as reduction in viral cytopathogenicity treated 1 hr post infection measured 5 days post infection by MTT assay relative to wild type HIV1 pNL4-3; format: functional; outline: as §1
[12] = test system: Human immunodeficiency virus 1; assay: Antiviral activity against HIV1 P21 infected in human MT4 cells derived from viral passages with A-790742 harboring protease L23I, L33F, K45I, A71A/V, V77I, V82L, and I84V mutation assessed as reduction in viral cytopathogenicity treated 1 hr post infection measured 5 days post infection by MTT assay relative to wild type HIV1 pNL4-3; format: functional; outline: as §2
[13] = test system: Human immunodeficiency virus 1; assay: Antiviral activity against HIV1 P25 infected in human MT4 cells harboring protease L10F, G16E, V32I, M46I, I47A, H69Y, I84V, and T91S mutation derived from viral passages with Lopinavir assessed as reduction in viral cytopathogenicity treated 1 hr post infection measured 5 days post infection by MTT assay; format: functional, organism-based; conditions: Human immunodeficiency virus 1, P25, MT4; outline: as §2
[14] = test system: Human immunodeficiency virus 1; assay: Antiviral activity against HIV1 pNL4-3 infected in human MT4 cells derived from 10 viral passages with 140 nM A-790742 harboring protease V82V/L and I84V mutation assessed as reduction in viral cytopathogenicity treated 1 hr post infection measured 5 days post infection by MTT assay relative to wild type HIV1 pNL4-3; format: functional; outline: as §1
[15] = test system: Human immunodeficiency virus 1; assay: Antiviral activity against HIV1 RF infected in human MT4 cells derived from 13 viral passages with 340 nM A-790742 harboring protease M46I, L63P, A71V, V82G mutation assessed as reduction in viral cytopathogenicity treated 1 hr post infection measured 5 days post infection by MTT assay relative to wild type HIV1 RF; format: functional; outline: as §1
[16] = test system: Human immunodeficiency virus 1; assay: Antiviral activity against HIV1 pNL4-3 infected in human MT4 cells derived from 6 viral passages with 16 nM A-790742 harboring protease I84V mutation assessed as reduction in viral cytopathogenicity treated 1 hr post infection measured 5 days post infection by MTT assay relative to wild type HIV1 pNL4-3; format: functional; outline: as §1

COC(=O)N[C@H](C(=O)N[C@H](Cc1ccc(-c2ccccn2)cc1)C[C@H](O)[C@H](Cc1ccccc1)NC(=O)[C@@H](N1CCN(Cc2cccc(C(C)(C)O)n2)C1=O)C(C)(C)C)C(C)(C)C
Ratio EC50 [1]: 10.7 | Ratio EC50 [2]: 1 | EC50 [3]: 0.005 µM | Ratio EC50 [4]: 72 | EC50 [5]: 0.02 µM | Ratio EC50 [6]: 26.7 | Ratio EC50 [7]: 300 | Ratio EC50 [8]: 1 | Ratio EC50 [9]: 2 | Ratio EC50 [10]: 23 | Ratio EC50 [11]: 186.7 | Ratio EC50 [12]: >2500 | EC50 [13]: 0.045 µM | Ratio EC50 [14]: 46.7 | Ratio EC50 [15]: 68 | Ratio EC50 [16]: 5.3
